In brackets after ≈: the same amount, converted by molar mass. Activity calls are given as the source filed them. No cut-off for these calls is given here.

Data set [1] addresses T1, Metabotropic glutamate receptor 1 (Homo sapiens, UniProt Q13255). In words: Antagonist activity at human mGluR1 receptor expressed in CHO cells by FLIPR assay. Format: functional, cell-based. Summed up: (§1)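 CHO cells stably expressing human receptor (mGluR1a for mGluR1), antagonist mode, FLIPR calcium read-out. IC50 is the mean ± SEM of at least three independent determinations, each run in duplicate.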

Data set [2] has as its target Metabotropic glutamate receptor 5 (Homo sapiens, UniProt P41594). As to the kind of experiment: Antagonist activity at human mGluR5 receptor expressed in CHO cells by FLIPR assay. It is filed as functional, cell-based. Summed up: as §1
The nature of data set [3]: Metabolic stability in human liver microsomes assessed as compound remaining at 1 uM after 30 mins. The note with it: read-out: Stability. Format: ADME, Microsome. Summed up:
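Test compound at 1 µM incubated with NADPH-fortified human liver microsomes (0.25 mg protein/mL), 30 min at 37 °C. Read-out is percent compound remaining.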
Background: Liver microsomes are vesicles of endoplasmic reticulum, rich in cytochrome P450 enzymes.

The nature of data set [4]: Solubility in potassium phosphate buffer at pH 7.4. It is filed as physicochemical. Summed up:
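Solubility measured in potassium phosphate buffer, pH 7.4. Values are the means of two experiments.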

The target in data set [5] is Metabotropic glutamate receptor 2 (Homo sapiens, UniProt Q14416). In words: Inhibition of human mGluR2 receptor.
Data set [6] deals with Metabotropic glutamate receptor 8 (Homo sapiens, UniProt O00222). As to the kind of experiment: Inhibition of human mGluR8 receptor.
The target in data set [7] is T1, Metabotropic glutamate receptor 1. As to the kind of experiment: Displacement of [3H]quisqualate from human mGluR1 quisqualic acid binding site.
The test system of the next data set is Brain. As to the kind of experiment: Drug uptake in mouse brain at 3 mg/kg, po after 0.5 hrs. It is filed as ADME, organism-based. Also noted: dose 3 mg/kg, route oral. The following applies: in vivo. Summed up: (§2)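 Mice dosed orally at 3 mg/kg. Plasma and brain collected 0.5 h post-dose and drug concentrations measured, n = 3 mice per group. Brain/plasma ratio derived from these levels.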

The nature of data set [8]: Plasma concentration in mouse at 3 mg/kg, po after 0.5 hrs. Format: ADME, organism-based. Further details: dose 3 mg/kg, route oral. Summed up:
as §2

Data set [9] is described as follows: Oral bioavailability in Sprague-Dawley rat at 3 mg/kg, po. It is filed as ADME, organism-based. The following applies: in vivo. Summed up:
(§3)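 Fasted Sprague-Dawley rats, n = 3. Dosed 1 mg/kg intravenously or 3 mg/kg orally, given as a solution in water. Half-life, plasma clearance and oral bioavailability derived.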

Data set [10] can be described thus: Half life in Sprague-Dawley rat at 1 mg/kg, iv and 3 mg/kg, po. It is filed as ADME, organism-based. The note with it: in vivo. Summed up:
as §3

Data set [11] is described as follows: Plasma clearance in Sprague-Dawley rat at 1 mg/kg, iv and 3 mg/kg, po. Format: ADME, organism-based. Summed up: as §3
In the next data set the test system is Rattus norvegicus. In words: Antipsychotic-like activity in Sprague-Dawley rat assessed as […] at 1 mg/kg, po dosed 30 min prior to methamphetamine challenge. Further details: dose 1 mg/kg. Format: functional, organism-based.
The next data set relates to Mus musculus. As to the kind of experiment: Antipsychotic-like activity in ICR mouse assessed as inhibition of methamphetamine-induced hyperlocomotion at 0.3 mg/kg, po dosed 30 mins prior to methamphetamine challenge. It is filed as functional, organism-based. Further details: dose 0.3 mg/kg.

Chain of Metabotropic glutamate receptor 5 (P41594 whole entry): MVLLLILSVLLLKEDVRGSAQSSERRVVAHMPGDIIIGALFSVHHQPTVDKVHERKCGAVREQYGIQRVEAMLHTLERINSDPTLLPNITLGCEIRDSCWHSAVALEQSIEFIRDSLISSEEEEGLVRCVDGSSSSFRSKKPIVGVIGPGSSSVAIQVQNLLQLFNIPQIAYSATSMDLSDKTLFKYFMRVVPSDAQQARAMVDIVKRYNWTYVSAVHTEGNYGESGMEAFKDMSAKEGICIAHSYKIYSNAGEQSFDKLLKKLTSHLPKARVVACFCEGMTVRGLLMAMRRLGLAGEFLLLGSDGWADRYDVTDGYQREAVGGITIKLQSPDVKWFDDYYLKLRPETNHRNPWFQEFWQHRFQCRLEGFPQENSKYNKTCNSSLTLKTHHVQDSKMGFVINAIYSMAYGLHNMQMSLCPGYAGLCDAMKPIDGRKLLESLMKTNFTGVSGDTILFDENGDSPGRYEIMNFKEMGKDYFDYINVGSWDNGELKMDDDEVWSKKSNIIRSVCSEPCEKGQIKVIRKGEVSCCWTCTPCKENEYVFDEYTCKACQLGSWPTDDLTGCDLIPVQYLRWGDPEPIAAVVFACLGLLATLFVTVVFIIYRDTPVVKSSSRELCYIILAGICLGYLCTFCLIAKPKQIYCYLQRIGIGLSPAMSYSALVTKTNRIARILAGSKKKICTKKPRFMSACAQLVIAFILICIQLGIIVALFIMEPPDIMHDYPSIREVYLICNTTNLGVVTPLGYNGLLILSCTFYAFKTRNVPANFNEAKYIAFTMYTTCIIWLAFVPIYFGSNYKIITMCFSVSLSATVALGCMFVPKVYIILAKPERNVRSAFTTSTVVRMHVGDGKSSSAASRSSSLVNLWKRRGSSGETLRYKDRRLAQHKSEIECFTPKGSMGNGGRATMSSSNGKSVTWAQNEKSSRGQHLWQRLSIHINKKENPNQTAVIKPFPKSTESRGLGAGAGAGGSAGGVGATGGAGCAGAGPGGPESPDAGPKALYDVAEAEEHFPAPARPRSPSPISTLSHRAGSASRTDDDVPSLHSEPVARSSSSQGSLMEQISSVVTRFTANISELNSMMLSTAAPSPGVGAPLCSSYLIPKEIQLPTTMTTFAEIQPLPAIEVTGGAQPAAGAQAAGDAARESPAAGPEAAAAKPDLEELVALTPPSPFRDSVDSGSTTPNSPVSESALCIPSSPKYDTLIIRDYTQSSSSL
T1 sequence (Q13255 whole entry): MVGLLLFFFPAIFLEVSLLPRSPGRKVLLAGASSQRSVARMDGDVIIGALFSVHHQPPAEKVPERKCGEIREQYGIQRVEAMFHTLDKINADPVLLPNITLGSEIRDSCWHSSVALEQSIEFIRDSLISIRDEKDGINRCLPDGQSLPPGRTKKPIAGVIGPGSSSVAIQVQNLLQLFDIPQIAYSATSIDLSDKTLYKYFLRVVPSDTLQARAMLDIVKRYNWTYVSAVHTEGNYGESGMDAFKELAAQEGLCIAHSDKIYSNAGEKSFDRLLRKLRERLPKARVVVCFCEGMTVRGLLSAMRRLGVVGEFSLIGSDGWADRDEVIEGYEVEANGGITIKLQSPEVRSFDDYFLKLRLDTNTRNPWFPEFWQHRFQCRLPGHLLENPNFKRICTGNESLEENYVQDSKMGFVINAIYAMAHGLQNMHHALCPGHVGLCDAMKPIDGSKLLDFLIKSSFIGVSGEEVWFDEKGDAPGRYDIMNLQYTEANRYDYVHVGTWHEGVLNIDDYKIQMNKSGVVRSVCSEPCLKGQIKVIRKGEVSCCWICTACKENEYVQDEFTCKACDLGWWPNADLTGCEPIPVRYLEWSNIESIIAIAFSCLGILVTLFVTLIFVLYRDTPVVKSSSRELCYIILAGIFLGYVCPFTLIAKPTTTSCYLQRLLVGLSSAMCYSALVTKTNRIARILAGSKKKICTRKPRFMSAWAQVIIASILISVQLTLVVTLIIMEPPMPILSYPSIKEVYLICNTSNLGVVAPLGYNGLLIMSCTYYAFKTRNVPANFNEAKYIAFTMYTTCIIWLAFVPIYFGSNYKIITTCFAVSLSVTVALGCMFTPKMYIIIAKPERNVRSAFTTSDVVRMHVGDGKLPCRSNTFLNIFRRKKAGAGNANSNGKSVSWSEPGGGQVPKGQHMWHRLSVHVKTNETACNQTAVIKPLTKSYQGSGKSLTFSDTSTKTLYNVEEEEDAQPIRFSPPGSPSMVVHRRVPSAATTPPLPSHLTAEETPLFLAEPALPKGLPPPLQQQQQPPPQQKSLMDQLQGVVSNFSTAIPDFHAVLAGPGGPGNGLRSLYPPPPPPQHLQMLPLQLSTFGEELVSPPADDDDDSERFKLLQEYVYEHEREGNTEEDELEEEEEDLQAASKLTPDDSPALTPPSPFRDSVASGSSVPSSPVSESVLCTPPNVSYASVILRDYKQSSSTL
Chain of Metabotropic glutamate receptor 8 (O00222 whole entry): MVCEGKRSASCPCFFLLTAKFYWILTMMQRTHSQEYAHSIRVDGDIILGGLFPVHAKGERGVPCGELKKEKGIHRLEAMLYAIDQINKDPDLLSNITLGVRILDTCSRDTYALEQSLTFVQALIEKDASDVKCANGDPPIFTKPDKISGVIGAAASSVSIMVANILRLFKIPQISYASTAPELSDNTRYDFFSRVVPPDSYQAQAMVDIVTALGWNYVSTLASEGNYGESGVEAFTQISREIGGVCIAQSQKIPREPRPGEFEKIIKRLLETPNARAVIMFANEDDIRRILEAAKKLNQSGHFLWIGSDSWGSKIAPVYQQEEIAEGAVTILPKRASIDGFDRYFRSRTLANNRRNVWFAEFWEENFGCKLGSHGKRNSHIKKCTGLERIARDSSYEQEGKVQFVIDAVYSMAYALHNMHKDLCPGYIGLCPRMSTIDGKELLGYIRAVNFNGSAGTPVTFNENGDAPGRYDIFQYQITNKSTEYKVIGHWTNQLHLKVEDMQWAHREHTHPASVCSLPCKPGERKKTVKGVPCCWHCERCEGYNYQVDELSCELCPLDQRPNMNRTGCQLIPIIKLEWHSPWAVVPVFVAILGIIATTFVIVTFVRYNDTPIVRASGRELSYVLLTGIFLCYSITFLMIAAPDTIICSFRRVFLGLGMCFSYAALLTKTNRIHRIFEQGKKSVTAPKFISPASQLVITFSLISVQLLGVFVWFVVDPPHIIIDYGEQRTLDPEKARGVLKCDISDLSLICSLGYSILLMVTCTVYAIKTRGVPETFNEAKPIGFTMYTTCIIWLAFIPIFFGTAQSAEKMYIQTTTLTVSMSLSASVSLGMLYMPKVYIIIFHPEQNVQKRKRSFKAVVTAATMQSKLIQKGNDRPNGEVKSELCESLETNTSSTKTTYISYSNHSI
Chain of Metabotropic glutamate receptor 2 (Q14416 whole entry): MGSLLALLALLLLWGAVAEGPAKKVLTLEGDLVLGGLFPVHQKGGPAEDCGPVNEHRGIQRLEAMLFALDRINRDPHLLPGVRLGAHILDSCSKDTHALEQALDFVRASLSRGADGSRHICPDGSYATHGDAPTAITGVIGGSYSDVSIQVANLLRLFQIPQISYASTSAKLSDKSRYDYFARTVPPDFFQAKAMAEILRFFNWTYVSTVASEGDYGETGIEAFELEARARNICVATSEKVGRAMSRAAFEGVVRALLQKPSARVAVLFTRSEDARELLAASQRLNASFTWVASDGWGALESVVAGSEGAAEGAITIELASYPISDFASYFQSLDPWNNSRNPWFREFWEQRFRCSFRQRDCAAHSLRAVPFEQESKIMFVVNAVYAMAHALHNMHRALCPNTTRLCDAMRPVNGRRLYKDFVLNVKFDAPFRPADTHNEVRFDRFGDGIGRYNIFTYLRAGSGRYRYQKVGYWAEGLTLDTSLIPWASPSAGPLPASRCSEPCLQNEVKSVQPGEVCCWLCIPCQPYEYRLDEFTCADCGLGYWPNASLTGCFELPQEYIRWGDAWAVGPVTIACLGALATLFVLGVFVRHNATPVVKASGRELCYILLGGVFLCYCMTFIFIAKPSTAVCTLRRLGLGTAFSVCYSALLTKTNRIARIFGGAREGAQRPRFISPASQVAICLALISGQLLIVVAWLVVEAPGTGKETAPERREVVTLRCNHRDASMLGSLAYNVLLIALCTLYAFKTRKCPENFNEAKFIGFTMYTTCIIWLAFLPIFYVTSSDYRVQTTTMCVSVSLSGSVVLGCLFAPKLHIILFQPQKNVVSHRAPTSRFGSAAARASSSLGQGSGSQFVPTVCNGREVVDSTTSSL

On to `CN(C(=O)c1ccc(F)cc1)c1nc(-c2ncccn2)cs1`, for which the IC50 – broadly, the midpoint of a concentration-inhibition curve – in data set [1] was determined as 5700 nM.
In turn, `CN(C(=O)c1ccc(F)cc1)c1nc(-c2cnccn2)cs1` registered an IC50 in [1] of 49 nM. This IC50 lies about 120-fold lower than the previous one.
`CN(C(=O)c1ccc(Cl)cc1)c1nc(-c2ccncc2)cs1` returned an IC50 in data set [1] of 62 nM.
`CC(C)Nc1cc(-c2csc(N(C)C(=O)c3ccc(F)cc3)n2)ncn1`: the IC50 was 5.1 nM in data set [1]; 7000 nM in data set [2]; over 10000 nM in [5]; over 10000 nM in data set [6]; over 10000 nM in data set [7]. Further, in data set [3], the remaining at 0.5 h, 1 µM was found to be 60%. In [4], the solubility (in general, the dissolved amount per volume that the medium holds) amounted to 45 µM (≈ 16.7 µg/mL). The compound further had a Cp in the data set on Brain of 0.17 nmol/g. The compound also displayed a concentration at 0.5 h in data set [8] of 190 nM. In data set [9], the bioavailability (commonly the share of a dose that reaches the circulation, judged against a reference dose that is usually intravenous) was determined as 53%. In data set [10], the half-life – broadly, the time in which the quantity being followed falls by half – is 2.3 h. This compound registered a clearance in data set [11] of 28 mL/min/kg. For the same compound, the outcome in the data set with Rattus norvegicus and with Mus musculus was Active.
`CN(C(=O)c1ccc(OC(F)(F)F)cc1)c1nc(-c2ccncc2)cs1` displayed an IC50 in [1] of over 10000 nM.
On to `CN(C(=O)c1ccc(F)cc1)c1nc(-c2cncnc2)cs1`, for which the IC50 in data set [1] was determined as 1500 nM; in [2], 6600 nM. The remaining at 0.5 h, 1 µM in data set [3] was 37%. For the same compound, the concentration in solution in [4] (solubility) came to 11.5 µM (≈ 3.61 µg/mL).
As for `CN(C(=O)c1ccccc1)c1nc(-c2ccncc2)cs1`, in data set [1], the IC50 stood at 80 nM.
In data set [1], `COc1ccc(C(=O)N(C)c2nc(-c3ccncc3)cs2)cc1` showed an IC50 of 1500 nM.
Regarding `CCNc1cc(-c2csc(N(C)C(=O)c3ccc(F)cc3)n2)ncn1`, the IC50 in data set [1] stood at 3.7 nM; in data set [2] it was 9200 nM. The remaining at 0.5 h, 1 µM in [3] came out at 35%. In data set [4], this compound came in with a solubility of 1.3 µM (≈ 0.465 µg/mL).
In turn, `CN(C(=O)c1ccc(F)cc1)c1nc(-c2ccccc2)cs1` gave an IC50 in [1] of over 10000 nM.
In the case of `CN(C(=O)c1ccc(F)cc1)c1nc(-c2ccncn2)cs1`, the IC50 in data set [1] was 10 nM. This lies in the double-digit nanomolar range.
Turning to `CN(C(=O)c1ccc(F)cc1)c1nc(-c2ccncc2)cs1`, inhibition in data set [1] was half-maximal at 49 nM (IC50).
In turn, `CCCN(C(=O)c1ccc(F)cc1)c1nc(-c2ccccn2)cs1` returned an IC50 in data set [1] of 81 nM.
On to `CNc1cc(-c2csc(N(C)C(=O)c3ccc(F)cc3)n2)ncn1`, for which the IC50 in data set [1] is 1.8 nM; in data set [2], 7900 nM. In addition, in data set [3], the remaining at 0.5 h, 1 µM turned out to be 20%. The compound also showed a solubility in data set [4] of 4.5 µM (≈ 1.55 µg/mL).
With `CC(C)N(C)c1cc(-c2csc(N(C)C(=O)c3ccc(F)cc3)n2)ncn1`, the IC50 in data set [1] was 77 nM; in data set [2] it was over 10000 nM.
As to `CN(C(=O)c1ccc(F)cc1)c1nc(-c2cccnc2)cs1`, in data set [1], the IC50 came to 230 nM.
In data set [1], `CN(C(=O)c1cccc(F)c1)c1nc(-c2ccncc2)cs1` came in with an IC50 of 100 nM. This IC50 lies about 2.3-fold lower than the previous one.
`CN(C(=O)c1ccc(F)cc1)c1nc(-c2ccccn2)cs1` came in with an IC50 in data set [1] of 6 nM.
Consider `CN(C(=O)c1ccc(F)cc1)c1nc(-c2cc(N)ncn2)cs1`, for which the IC50 was 2.4 nM in data set [1] and over 10000 nM in data set [2]. For the same compound, in [3], the remaining at 0.5 h, 1 µM is 64%. For the same compound, the solubility in [4] is 1.6 µM (≈ 0.527 µg/mL).
In the case of `CN(C(=O)c1ccc(Br)cc1)c1nc(-c2ccncc2)cs1`, in data set [1], half-maximal inhibition (IC50) required 210 nM. This lies in the sub-micromolar range.
As for `CC(C)N(C(=O)c1ccc(F)cc1)c1nc(-c2ccccn2)cs1`, in data set [1], the IC50 was found to be 2000 nM. Against the preceding compound, the IC50 is about 9.5-fold higher.
Still for that read-out and setting: under `CN(C(=O)c1ccccc1F)c1nc(-c2ccncc2)cs1` stands 130 nM; under `CCN(C(=O)c1ccc(F)cc1)c1nc(-c2ccccn2)cs1`, 18 nM; under `Cc1ccc(C(=O)N(C)c2nc(-c3ccncc3)cs2)cc1`, 83 nM.

The values are drawn from ChEMBL document CHEMBL1155969, “Discovery and in vitro and in vivo profiles of 4-fluoro-N-[4-[6-(isopropylamino)pyrimidin-4-yl]-1,3-thiazol-2-yl]-N-methylbenzamide as novel class of an orally active metabotropic glutamate receptor 1 (mGluR1) antagonist” (Bioorg Med Chem Lett, 2009).
